Bioassay records deposited in PubChem BioAssay by Broad Institute.
CAL PDZ FP-1 – untagged CAL PDZ binding inhibitors, primary screen, biochemical, fluorescence polarization, HTS; Golgi-associated PDZ and coiled-coil motif-containing protein (Homo sapiens), Q9HD26; purified CAL PDZ, TMR-peptide fluorescence polarization, 1 h; inhibition, % at 24.9 µM; hit rate 0.92% among 300,000; AID 602252, 2012;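 active means mean inhibition of at least 30% with at least half of replicates also reaching 30%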;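 further: 0% = DMSO neutral control and 100% = excess unlabeled competitor peptide PRC23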
SR-BI HDL uptake – inhibitors of SR-BI mediated HDL lipid uptake, primary screen, ldlA[mSR-BI] cells, fluorescence, single point | ldlA[mSR-BI] CHO cells, DiI-HDL uptake fluorescence, 3 h | Scavenger receptor class B member 1 (Mus musculus), Q61009 | AID 488896, 2010 | hit rate 0.96% among 320,000 | inhibition, % at 12.5 µM;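 active means mean replicate inhibition of at least 70% and a set share of replicates each scoring 70 or more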;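 further: 0% = median of neutral control wells and 100% = median of positive control wells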
Target sequence (Q61009 whole entry, looked up): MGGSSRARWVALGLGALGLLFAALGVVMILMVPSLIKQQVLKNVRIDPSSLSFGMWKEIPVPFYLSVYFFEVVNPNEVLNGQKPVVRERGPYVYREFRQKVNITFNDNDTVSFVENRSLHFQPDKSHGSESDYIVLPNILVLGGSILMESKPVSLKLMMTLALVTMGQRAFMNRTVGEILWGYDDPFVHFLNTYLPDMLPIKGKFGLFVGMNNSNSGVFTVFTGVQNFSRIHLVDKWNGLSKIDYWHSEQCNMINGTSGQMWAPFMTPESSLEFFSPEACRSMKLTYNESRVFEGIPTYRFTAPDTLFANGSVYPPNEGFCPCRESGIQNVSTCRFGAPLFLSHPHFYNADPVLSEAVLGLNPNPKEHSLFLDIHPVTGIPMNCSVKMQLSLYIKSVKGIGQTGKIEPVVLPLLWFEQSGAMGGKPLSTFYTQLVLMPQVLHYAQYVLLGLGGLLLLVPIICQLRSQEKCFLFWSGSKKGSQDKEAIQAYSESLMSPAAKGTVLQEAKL
ARNT TACC3 PPI – disruptors of ARNT/TACC3 protein interaction, primary screen, biochemical, AlphaScreen, single concentration; Transforming acidic coiled-coil-containing protein 3 (Homo sapiens), Q9Y6A5; AlphaScreen His-ARNT PAS-B/GST-TACC3 binding, luminescence; TACC3 fragment carries E629A point mutation; inhibition, % at 9.99 µM; hit rate 0.66% among 390,000;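 active means mean inhibition of replicates at least 50% and at least half of replicates each reaching 50%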;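 further: 0% = complete ARNT plus TACC3 wells and 100% = ARNT alone without TACC3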
SR-BI uptake up – activators of SR-BI mediated DiI-HDL uptake, primary screen, ldlA[mSR-BI] CHO cells, DiI fluorescence | 3 h; 100 = double the neutral-control signal | activation, % at 12.5 µM | hit rate 0.096% among 320,000 | AID 504775, 2011;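 active means mean replicate activation of at least 60% and every replicate at or above 60%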;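 further: 0% = median plate neutral-control signal and 100% = twice that signal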
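system = CHO ldlA[mSR-BI] cells, LDL receptor-null, SR-BI overexpressing | medium = Ham's F12 with 0.5% BSA, HEPES 25 mM, pH 7.4 | probe or stimulus = DiI-HDL 10 µg/mL | compound dosing = single-point compound dose | incubation = compound exposure 3 h, 37 °C | technique = DiI fluorescence, bottom read | read-out = cell-associated DiI fluorescence as measure of HDL uptake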
CAL PDZ FP-2 – CAL PDZ peptide-binding inhibitors, primary screen, biochemical, fluorescence polarization, Cer-tagged CAL PDZ, HTS; Golgi-associated PDZ and coiled-coil motif-containing protein (Homo sapiens), Q9HD26; hit rate 0.02% among 330,000; inhibition, % at 20 µM; purified CAL PDZ, TMR-peptide fluorescence polarization, 1 h;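 active means highest replicate inhibition of at least 40%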;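 further: plate controls were DMSO neutral control wells for no effect and unlabeled competitor peptide control wells for full effect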
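Test system: purified CerCALP PDZ construct; Compound dosing: one concentration, 20 µM compound; Also added: TMR-labelled reporter peptide T*-PRC34 bound in PDZ groove; Read-out: inhibition from polarization loss; Controls: unlabelled peptide and DMSO controls; Signal: FP readout, S and P plane fluorescence; Incubation: 1 h at RT.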
miR122 inh – miR-122 Renilla sensor signal increase in Huh7, primary screen, miR-122 inhibitor project, cell-based, single point, plate reader; Huh7 miR-122 Renilla luciferase sensor, 48 h; neutral wells = 0, positive control = 100; activation (reporter increase), % at 12.5 µM; hit rate 0.3% among 340,000; AID 602342, 2012;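 active means mean replicate activation score at least 90 and every replicate individually at or above 90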;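 further: higher luciferase means less miR-122 activity so hits act as miR-122 inhibitors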
* = called active by the depositor; / = no result given; + = active, no number; ! = a repeat was not active; [ ] = remark or other dose. Only some compounds are listed: those with a hit (about 2.1% of all), similar ones and a draw of the others.

SMILES | CAL PDZ FP-1 | SR-BI HDL uptake | ARNT TACC3 PPI | SR-BI uptake up | CAL PDZ FP-2 | miR122 inh
COc1ccc2sc(-c3ccccc3OC)c(C#CCCO)c2c1 | 1.0 | 3.7 | 4.2 | -3.7 | -5.2 | -0.4
COc1ccc(/C=C2\SC(=S)N(CCCC(=O)NNC(=O)c3ccccc3O)C2=O)cc1 | 4.6 | 109.6* | -1.9 | -109.6 | 0.4 | -4.3
Cc1ccc(S(=O)(=O)Nc2ccc3c(c2)C(=O)N([C@H](C)CO)C[C@@H](C)[C@H](CN(C)C(=O)Nc2ccccc2)OCCCC[C@@H](C)O3)cc1 | / | / | 3.5 | / | / | -14.2[16.7 µM]
COc1ccccc1CNC(=O)COC(=O)Cc1ccc(Br)cc1 | / | -8.0 | 4.3 | 8.0 | -1.4 | -3.9
C=CCNC(=S)NNC(=O)c1cccn(Cc2ccc(Cl)cc2)c1=O | -3.2 | 9.2 | 51.8* | -9.2 | -1.5 | -1.3
Cc1ccc(SCC(=O)Nc2cccc(S(=O)(=O)N3CCOCC3)c2)cc1C | -4.2 | 31.4 | -2.1 | -31.4 | -0.1 | 27.4
C[C@@H]1CN([C@H](C)CO)C(=O)c2cc(N(C)C)ccc2O[C@@H]1CN(C)S(=O)(=O)c1ccc(Cl)cc1 | / | / | / | / | / | 98.3*[16.7 µM]
COc1ccc(S(=O)(=O)Nc2cccc3c2O[C@H](CN(C)Cc2ccc(Cl)c(Cl)c2)[C@@H](C)CN([C@H](C)CO)C3=O)cc1 | -3.8 | -6.0 | 4.4 | 6.0 | -1.9 | 97.7*!
C[C@@H]1CN([C@H](C)CO)C(=O)c2cc(-c3cncnc3)cnc2O[C@@H]1CN(C)C(=O)c1cccc(F)c1 | / | / | 0.4 | / | / | -4.6[16.7 µM]
C=CCCC(=O)Nc1ccc(Br)cn1 | -2.5 | 89.4* | -1.2 | -89.4 | -0.2 | /
Cc1ccccc1C(=O)Nc1cccc(C(=O)N/N=C/c2ccccn2)c1 | -9.6 | 24.3 | 45.6* | -24.3 | -1.6 | 1.3
COc1ccccc1NS(=O)(=O)c1cc(N/C(=N/S(=O)(=O)c2ccccc2)c2ccc(F)cc2)ccc1Cl | / | / | / | / | / | 117.1*
COc1ccccc1CNC(=O)COc1ccccc1OC | -3.6 | -0.2 | -4.8 | 0.2 | / | 7.1
C=C(C)CCC(C)N1CCC(n2nccc2NC(=O)CCCc2ccccc2)CC1 (stereo not drawn) | 41.8* | -11.7 | 2.2 | 11.7 | 1.0 | -7.6
COc1ccnc(CSC(N)=Nc2ccccc2OC)c1 | -4.8 | -6.2 | 62.3* | 6.2 | -0.4 | -5.0
O=C(COC(=O)c1cc([N+](=O)[O-])ccc1N1CCOCC1)Nc1ncc(Cl)cc1Cl | / | 85.6* | -2.8 | / | -0.7 | /
COc1ccc(NC(=O)Nc2ccc3c(c2)[C@H]2C[C@@H](CC(=O)N(C)C)O[C@@H](CO)[C@H]2O3)cc1 | / | / | 5.9 | / | / | 2.5[16.7 µM]
O=S(=O)(NCc1ccco1)c1ccc2ccccc2c1 | -7.5 | -4.7 | -0.4 | 4.7 | -2.2 | 95.2*
Cc1ccccc1S(=O)(=O)N1CC[C@H]2[C@H](CO)Nc3ccc(-c4cccc(C#N)c4)cc3[C@H]21 | / | / | 8.5 | / | / | 0.2[16.7 µM]
CCOc1ccc(C(=O)Nc2cccc([N+](=O)[O-])c2)cc1Br | -10.7 | 72.3* | -2.3 | -72.3 | -0.9 | -14.2
CO[C@H]1CN(C)C(=O)c2cc(NC(=O)c3ccccc3)ccc2OC[C@@H](C)N(C(=O)C2CC2)C[C@H]1C | / | / | -2.1 | / | / | -0.1[16.7 µM]
Cc1ncc(CO)c(/C=N/Nc2ccc(C(F)(F)F)cn2)c1O | -1.5 | -0.2 | 71.7* | 0.2 | -1.7 | -13.8
Cc1ccc(-c2cc(C(=O)Nc3c(C)n(C)n(-c4ccccc4)c3=O)c3ccccc3n2)cc1 | -0.1 | 73.5* | 2.0 | -73.5 | -0.9 | 24.7
CCCC#Cc1cnc2c(c1)C(=O)N([C@H](C)CO)C[C@H](C)[C@H](CN(C)C(=O)C1CCCCC1)O2 | / | / | / | / | / | 36.4[16.7 µM]
O=C(C[C@@H]1CC[C@@H]2[C@H](COC[C@@H](O)CN2C(=O)Nc2cccc(Cl)c2)O1)N1CCCCC1 | / | / | 5.1 | / | / | 2.4[16.7 µM]
SMILES | CAL PDZ FP-1 | SR-BI HDL uptake | ARNT TACC3 PPI | SR-BI uptake up | CAL PDZ FP-2 | miR122 inh
CN(C)c1ccc(/C=N\Nc2nc(-c3ccccc3)cc(=O)[nH]2)cc1 | 70.6* | 25.7 | -24.4 | -25.7 | 1.1 | /
COc1cc(C2C3=C(COC3=O)Oc3cc4c(cc32)OCO4)cc(OC)c1OC(C)=O (stereo not drawn) | -3.8 | 9.6 | 7.5 | -9.6 | -1.0 | 100.9*
CCOc1ccc(NS(=O)(=O)c2cc(NC(=O)CCC(=O)c3cccs3)ccc2Cl)cc1 | -0.9 | 12.2 | 0.8 | -12.2 | -0.1 | /
CCCN1[C@H](C(=O)OC)[C@@H](CO)[C@@H]2Cn3c(ccc(C4=CCCC4)c3=O)[C@@H]21 | / | / | 5.2 | / | / | 0.9[16.7 µM]
CCC(SC1=N/C(=C/c2ccccc2)C(=O)N1c1ccccc1)C(=O)Nc1cc(C)on1 (stereo not drawn) | / | -15.4 | -1.2 | 15.4 | -0.8 | 340.5*
COC(=O)C1=C(C)NC(C)=C(C(=O)OC)C1c1cc2cc(C)ccc2[nH]c1=O | -6.7 | -25.6 | 1.4 | 25.6 | -0.8 | 4.5
COc1ccc(S(=O)(=O)Nc2ccc3c(c2)CC(=O)N([C@H](C)CO)C[C@@H](C)[C@@H](CN(C)Cc2ccc(C(=O)Nc4ccccc4N)cc2)O3)cc1 | / | / | / | / | / | -2.0[16.7 µM]
CC(C)(C)NC(=O)COC(=O)CCC(=O)c1ccc(Cl)cc1 | 3.0 | -17.4 | -7.4 | 17.4 | -1.3 | /
O=C(N/N=C/c1cc(O)ccc1Br)c1cccnc1 | -11.1 | 77.0* | 85.3* | -77.0 | -3.9 | /
C[C@@H]1CN([C@@H](C)CO)C(=O)c2cc(NC(=O)CCC(F)(F)F)ccc2O[C@@H](C)CCCCO[C@H]1CN(C)C(=O)Cc1ccccc1 | / | / | -2.1 | / | / | -5.9[16.7 µM]
COc1ccc(/C=N/NC(=O)c2cccnc2)cc1O | 37.4* | -33.2 | 35.5 | 33.2 | -1.5 | 6.3
COc1ccc(-c2nnc3c4ccccc4c(C)nn23)cc1S(=O)(=O)N1CCN(CCO)CC1 | -5.8 | 7.9 | + | -7.9 | 1.5 | -7.8
Cc1c(C(=O)N2CCCCC2)c(S(=O)(=O)N2CCC(C)CC2)c(C)n1C | 75.2* | -18.6 | -4.6 | 18.6 | -1.0 | 1.0
Cc1c(N=NC2=C(O)CC(C)(C)CC2=O)c(=O)n(-c2ccccc2)n1C | -8.2 | -19.4 | 60.8* | 19.4 | -0.9 | /
CC1CC(C)(C)CC2(C1)NC(=O)N(CC(=O)Nc1ccc(N3CCCCC3)cc1)C2=O (stereo not drawn) | / | 73.3* | 28.7 | / | -0.4 | /
C[C@@H]1CCCCO[C@H](CN(C)Cc2ccc(C(=O)O)cc2)[C@H](C)CN([C@H](C)CO)C(=O)c2cc(NC(=O)CCC(F)(F)F)ccc2O1 | / | / | -9.8 | / | / | -0.6[16.7 µM]
